In ChEMBL document CHEMBL3098028, “Synthesis and in vitro and in vivo pharmacological evaluation of new 4-aminoquinoline-based compounds” (ACS Med Chem Lett, 2013):
≈ marks a conversion by molar mass, not a printed value.

What was measured:
[1] = Kinetic solubility of the compound in 0.01 M HCl at pH 2 after 2 hrs by HPLC analysis; format: physicochemical; conditions: read-out: Kinetic_solubility
[2] = Kinetic solubility of the compound in phosphate buffered saline at pH 7.4 after 2 hrs by HPLC analysis; format: physicochemical; conditions: read-out: Kinetic_solubility
Plasmodium falciparum [3] = experiment: Resistance index, ratio of IC50 for chloroquine-resistant Plasmodium falciparum K1 to IC50 for chloroquine-sensitive Plasmodium falciparum 3D7; format: functional
Plasmodium falciparum [4] = experiment: Antiplasmodial activity against chloroquine-resistant Plasmodium falciparum W2 after 24 hrs by [3H]hypoxanthine incorporation assay; format: functional, organism-based
How it was run: (§1)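 Antiplasmodial testing was done at the Swiss Tropical and Public Health Institute. Chloroquine, the reference drug, was tested as its diphosphate salt.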

Plasmodium falciparum [5] = experiment: Antiplasmodial activity against chloroquine-resistant Plasmodium falciparum K1 after 24 hrs by [3H]hypoxanthine incorporation assay; format: functional, organism-based; how it was run: as §1
Plasmodium falciparum [6] = experiment: Antiplasmodial activity against chloroquine-sensitive Plasmodium falciparum 3D7 after 24 hrs by [3H]hypoxanthine incorporation assay; format: functional, organism-based; how it was run: as §1

SMILES | solubility kinetic at 2 h [1] | solubility kinetic at 2 h [2] | Ratio IC50 (Plasmodium falciparum [3]) | IC50 (Plasmodium falciparum [4]) | IC50 (Plasmodium falciparum [5]) | IC50 (Plasmodium falciparum [6])
CC(C)(C)n1nnnc1C(NCCNc1ccnc2cc(Cl)ccc12)c1ccccc1 (centres undefined) | > 200 µM | 111 µM (≈ 48.4 µg/mL) | 7.6 | 69 nM | 38 nM | 5 nM
Cc1ccc(C(NCCNc2ccnc3cc(Cl)ccc23)c2nnn[nH]2)cc1 (centres undefined) |  |  |  |  | 17400 nM | 
Clc1ccc2c(NCCNC(c3ccc(Cl)c(Cl)c3)c3nnn[nH]3)ccnc2c1 (centres undefined) | 191 µM (≈ 85.7 µg/mL) | 70.1 µM (≈ 31.5 µg/mL) |  |  | 4390 nM | 
Clc1ccc(C(NCCNc2ccnc3cc(Cl)ccc23)c2nnn[nH]2)cc1 (centres undefined) | > 200 µM | 164 µM (≈ 67.9 µg/mL) |  |  | 2380 nM | 
Clc1ccc2c(NCCCNC(c3ccccc3)c3nnn[nH]3)ccnc2c1 (centres undefined) |  |  |  |  | 14300 nM | 
Clc1ccc2c(NCCCCNC(c3ccccc3)c3nnn[nH]3)ccnc2c1 (centres undefined) |  |  |  |  | 6850 nM | 
COc1ccc(C(NCCNc2ccnc3cc(Cl)ccc23)c2nnnn2C(C)(C)C)cc1 (centres undefined) |  |  | 0.041 | 46 nM | 155 nM | 3820 nM
